The text below walks through data of ChEMBL document CHEMBL1140100, “Flexible cyclic ethers/polyethers as novel P2-ligands for HIV-1 protease inhibitors: design, synthesis, biological evaluation, and protein-ligand X-ray studies” (J Med Chem, 2008).

Test [1] has as its system Human immunodeficiency virus 1. As to the kind of experiment: Antiviral activity against multidrug-resistant HIV1 with protease L10I, K14R, R41K, M46L, I54V, L63P, A71V, V82A, L90M, I93L mutation in phytohemagglutininin-activated PBMC assessed as inhibition of p24Gag protein production. Type of test: functional, organism-based. Put shortly: (§1)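 Clinical HIV-1 isolates (ERS104pre as wild-type reference; multidrug-resistant isolates with the listed protease substitutions relative to consensus type B) were tested in phytohemagglutinin-activated human peripheral blood mononuclear cells. The endpoint was inhibition of p24Gag protein production, and IC50 was determined in triplicate.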

Test [2] has as its system Human immunodeficiency virus 1. As to the kind of experiment: Antiviral activity against multidrug-resistant HIV1 with protease L10I, K43T, M46L, I54V, L63P, A71V, V82A, L90M, Q92K mutation in phytohemagglutininin-activated PBMC assessed as inhibition of p24G protein production. The test is classed as functional, organism-based. In short, it runs like this:
as §1

In test [3] the test system is Human immunodeficiency virus 1. As to the kind of experiment: Antiviral activity against multidrug-resistant HIV1 with protease L10I, L24I, I33F, E35D, M36I, N37S, M46L, I54V, R57K, I62V, L63P, A71V, G73S, V82A mutation in phytohemagglutininin-activated PBMC assessed as inhibition of p24G protein production. The test is classed as functional, organism-based. In short, it runs like this: as §1

Test [4] relates to Human immunodeficiency virus 1. As to the kind of experiment: Antiviral activity against multidrug-resistant HIV1 with protease L10I, K14R, L33I, M36I, M46I, F53I, K55R, I62V, L63P, A71V, G73S, V82A, L90M, I93L mutation in phytohemagglutininin-activated PBMC assessed as inhibition of p24G protein production. Type of test: functional, organism-based. Put shortly:
as §1

The test system of test [5] is Human immunodeficiency virus 1. As to the kind of experiment: Antiviral activity against multidrug-resistant HIV1 with protease L10I, V11I, T12E, I15V, L19I, R41K, M46L, L63P, A71T, V82A, L90M mutation in phytohemagglutininin-activated PBMC assessed as inhibition of p24G protein production. Type of test: functional, organism-based. Put shortly:
as §1

Test [6] has as its system Human immunodeficiency virus 1. As to the kind of experiment: Antiviral activity against multidrug-resistant HIV1/C with protease mutation in phytohemagglutininin-activated PBMC assessed as inhibition of p24G protein production. The test is classed as functional, organism-based.
For test [7], the system named is Human immunodeficiency virus 1. As to the kind of experiment: Antiviral activity against multidrug-resistant HIV1/A with protease mutation in phytohemagglutininin-activated PBMC assessed as inhibition of p24G protein production. Type of test: functional, organism-based.
Test [8] relates to Human immunodeficiency virus 1. As to the kind of experiment: Antiviral activity against HIV1 ERS104 with protease L63P mutation in phytohemagglutininin-activated PBMC assessed as inhibition of p24G protein production. Type of test: functional, organism-based. Put shortly: as §1
In test [9] the test system is Human immunodeficiency virus 1. As to the kind of experiment: Antiviral activity against HIV1 LAI in human MT2 cells assessed as inhibition of virus-induced cytopathic effect. The test is classed as functional, organism-based. The note with it: Human immunodeficiency virus 1, LAI. A general note: Cytopathic effects are the visible damage that an infection or toxin causes in cultured cells.

Another test concerns the target Protease (Human immunodeficiency virus 1, UniProt Q9YQ12). As to the kind of experiment: Inhibition of HIV1 protease.
Where [10] appears, read: read-out: ID50 (the source's name).

pIC50, pKi: −log10 of the molar value.

Protease, sequence (Q9YQ12 whole entry): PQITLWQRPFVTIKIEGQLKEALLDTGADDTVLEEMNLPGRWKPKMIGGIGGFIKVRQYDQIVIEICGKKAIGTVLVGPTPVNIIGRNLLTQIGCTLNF

With `CC(C)CN(C[C@@H](O)[C@H](Cc1ccccc1)NC(=O)O[C@H]1CCOC1)S(=O)(=O)c1ccc(N)cc1`, the pIC50 is 6.54 in [1]; 6.52 in [2]; 6.37 in test [3]; 6.49 in [4]; 6.47 in test [5]; 6.64 in [6]. The values for the pIC50 in test [7] and in test [8] were 7.00 and 7.48, respectively.
Consider `CC(C)CN(C[C@@H](O)[C@H](Cc1ccccc1)NC(=O)O[C@H]1CO[C@H]2OCC[C@H]21)S(=O)(=O)c1ccc(N)cc1`, for which the pIC50 was 8.80 in test [9] (setting [10]); 8.40 in test [1]; 7.59 in test [4]; 8.52 in test [7]; 8.46 in [8].
The pKi is the negative decadic logarithm of the Ki, by convention in mol/L. A low value points to a high Ki. `COc1ccc(S(=O)(=O)N(CC(C)C)C[C@@H](O)[C@H](Cc2ccccc2)NC(=O)OC2COCCS(=O)(=O)CCOC2)cc1` gave a pKi on Protease of 8.72. In addition, the pIC50 in test [9] (read-out: IC50) is below 6.00.
The corresponding values for `COc1ccc(S(=O)(=O)N(CC(C)C)C[C@@H](O)[C@H](Cc2ccccc2)NC(=O)OC2COCCN(C)CCOC2)cc1` are 7.72 and below 6.00.
On Protease, `COc1ccc(S(=O)(=O)N(CC(C)C)C[C@@H](O)[C@H](Cc2ccccc2)NC(=O)O[C@H]2CCCOCOC2)cc1` showed a pKi of 9.82.
`COc1ccc(S(=O)(=O)N(CC(C)C)C[C@@H](O)[C@H](Cc2ccccc2)NC(=O)O[C@H]2CO[C@H]3OCC[C@H]32)cc1`: in test [9] (setting [10]), the pIC50 is 8.92.
With `COc1ccc(S(=O)(=O)N(CC(C)C)C[C@@H](O)[C@H](Cc2ccccc2)NC(=O)O[C@@H]2CCOCOC2)cc1`, the pIC50 was 8.31 in test [9] (read-out: IC50); 6.66 in [1]; 6.60 in test [2]; 6.30 in [3]; 6.47 in test [4]; 6.44 in test [5]. Besides, the pIC50 in test [6] is 6.68; in [7] it was 7.70; in test [8], 7.70.
`COc1ccc(S(=O)(=O)N(CC(C)C)C[C@@H](O)[C@H](Cc2ccccc2)NC(=O)OC2CCCCCC2)cc1` gave a pKi on Protease of 7.57.
`COc1ccc(S(=O)(=O)N(CC(C)C)C[C@@H](O)[C@H](Cc2ccccc2)NC(=O)OC2COCCOCCOC2)cc1` showed a pKi at Protease of 7.80.
`COc1ccc(S(=O)(=O)N(CC(C)C)C[C@@H](O)[C@H](Cc2ccccc2)NC(=O)O[C@@H]2CCCCOC2)cc1`: at Protease, the pKi was 9.09. Against the preceding compound, the pKi is 1.29 log units higher.
Still for that read-out and setting: next, `COc1ccc(S(=O)(=O)N(CC(C)C)C[C@@H](O)[C@H](Cc2ccccc2)NC(=O)O[C@H]2CCCOCC2)cc1`: 9.13.
On to `COc1ccc(S(=O)(=O)N(CC(C)C)C[C@@H](O)[C@H](Cc2ccccc2)NC(=O)OC2COCCOCOCCOC2)cc1`, for which the pKi at Protease is 8.20. For the same compound, in test [9] (read-out: IC50), the pIC50 was below 6.00.
`COc1ccc(S(=O)(=O)N(CC(C)C)C[C@@H](O)[C@H](Cc2ccccc2)NC(=O)OC2COCCOCCOCCOC2)cc1` had a pKi on Protease of 7.48.
In the case of `COc1ccc(S(=O)(=O)N(CC(C)C)C[C@@H](O)[C@H](Cc2ccccc2)NC(=O)O[C@@H]2CCCOCOC2)cc1`, at Protease, the pKi is 9.80.
Take `COc1ccc(S(=O)(=O)N(CC(C)C)C[C@@H](O)[C@H](Cc2ccccc2)NC(=O)O[C@H]2CCOCOC2)cc1`: at Protease, the pKi was 9.80. The pIC50 in test [9] (read-out: IC50) is 7.52.
At Protease, `COc1ccc(S(=O)(=O)N(CC(C)C)C[C@@H](O)[C@H](Cc2ccccc2)NC(=O)OC2COCOC2)cc1` had a negative-log Ki (pKi) of 10.39. Also, the pIC50 in test [9] (read-out: IC50) was 8.47; in [1] it was 7.19; in test [2], 6.96; in test [3], 6.48; in test [4] it was 6.64; in test [5], 6.52. For the same compound, the values for the pIC50 in test [6], in test [7] and in test [8] were 6.80, 7.89 and 8.22, respectively.
Take `CC(C)(C)NC(=O)[C@@H]1CN(Cc2cccnc2)CCN1C[C@@H](O)C[C@@H](Cc1ccccc1)C(=O)N[C@H]1c2ccccc2C[C@H]1O`: the pIC50 in [1] was below 6.00; in [2] it was below 6.00; in test [3], below 6.00; in [4], below 6.00; in test [5], 6.54; in test [6] it was below 6.00. For the same compound, the pIC50 in [7] was below 6.00; in [8], 7.59.
As to `CC(C)c1nc(CN(C)C(=O)N[C@H](C(=O)N[C@@H](Cc2ccccc2)C[C@H](O)[C@H](Cc2ccccc2)NC(=O)OCc2cncs2)C(C)C)cs1` [RITONAVIR], the pIC50 in test [1], in test [2], in [3], in test [4], in test [5] and in [6] was below 6.00 throughout. The values for the pIC50 in test [7] and in test [8] were below 6.00 and 7.47, respectively.
